The record followed here is ChEMBL document CHEMBL4033777, “Next-Generation Hypoxic Cell Radiosensitizers: Nitroimidazole Alkylsulfonamides” (J Med Chem, 2018).

Series [1] in a line: Tmax in tumor of NIH-III mouse xenografted with human HCT116 cells at 1.12 mmol/kg, iv administered as single dose by HPLC analysis. In kind it is ADME, organism-based, Neoplasm. The gist of the method:
(§1)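 Female NIH-III mice bearing subcutaneous HCT116 tumors (10^6 cells; ~300 mm3) got a single i.v. dose at the MAD or 75% of the MTD. Vehicle was saline with 1% DMSO, or saline with 2 equivalents of NaHCO3 for the phosphates. Plasma and tumor were sampled at multiple times by cardiac puncture and excision, drug was measured by HPLC, and Tmax came from noncompartmental analysis.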

Series [2] in a line: Cmax in tumor of NIH-III mouse xenografted with human HCT116 cells at 1.12 mmol/kg, iv administered as single dose by HPLC analysis. Particulars: in vivo. Also noted: dose 1.12 mmol/kg, route intravenous. In kind it is ADME, organism-based, Neoplasm. The gist of the method:
(§2)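 Female NIH-III mice bearing subcutaneous HCT116 xenografts (10^6 cells inoculated). At ca. 300 mm3 tumor size, a single i.v. dose was given at the MAD or 75% of the MTD. Vehicle was 0.9% saline with 1% DMSO, or saline with 2 molar equivalents NaHCO3 for phosphate prodrugs. Plasma and tumor were sampled at multiple times by cardiac puncture and excision, assayed by HPLC, and analysed noncompartmentally.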

The test system of series [3] is HCT-116. As to the kind of experiment: Cytotoxicity against human HCT116 cells at anoxic IC50 incubated for 1 hr at 21 degC by clonogenic survival assay. Particulars: hct-116, 1 h.
The test system of series [4] is HCT-116. As to the kind of experiment: Hypoxia radiosensitization activity in human HCT116 cells assessed as survival ratio by measuring ratio of cell survival with 15 Gy radiation in absence to presence of compound at anoxic IC50 preincubated for 1 hr followed by 15 Gy irradiation measured after 10 days by methylene blue staining-based cell counting method. In kind it is functional. An outline of the steps: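 Anoxic HCT116 cells were seeded at 10^5/well and treated at the anoxic IC50 concentration for 1 h at room temperature. They were irradiated with 15 Gy (60Co, ~2 Gy/min) in a sealed steel box, then plated clonogenically. Colonies of >50 cells were counted […]. SR15 = survival with radiation / survival with drug + radiation.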

Series [5] is described as follows: Solubility of the compound in alphaMEM containing 5% FCS and 1% DMSO by HPLC analysis. In kind it is physicochemical. The gist of the method: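 Saturated drug solutions were incubated at 37 °C in αMEM with 5% FCS and 1% DMSO. Dissolved drug was quantified by HPLC.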
The test system of series [6] is HCT-116. As to the kind of experiment: In vivo hypoxia radiosensitization activity in human HCT116 cells xenografted in NIH-III mouse assessed as survival ratio by measuring ratio of cell survival with 12.5 Gy radiation in absence to presence of compound at 1.12 mmol/kg, iv pretreated as single dose for 10 mins followed by irradiation measured after 18 hrs by excision assay. In kind it is functional. Background: In xenograft studies the graft and the host belong to different species.

The subject of series [7] is Plasma. The series is described as follows: Cmax in plasma of NIH-III mouse xenografted with human HCT116 cells at 1.12 mmol/kg, iv administered as single dose by HPLC analysis. In kind it is ADME, organism-based. Also noted: dose 1.12 mmol/kg, route intravenous. The note with it: in vivo. An outline of the steps:
as §2

In series [8] the test system is HCT-116. As to the kind of experiment: Hypoxia radiosensitization activity in human HCT116 cells assessed as survival ratio by measuring ratio of cell survival with radiation in absence to presence of compound at 0.4 mM preincubated for 1 hr followed by 6 to 29 Gy irradiation measured after 10 days by methylene blue staining-based cell counting method relative to misonidazole. In kind it is functional.

The nature of series [9]: Tmax in plasma of NIH-III mouse xenografted with human HCT116 cells at 1.12 mmol/kg, iv administered as single dose by HPLC analysis. In kind it is ADME, organism-based. An outline of the steps:
as §1

Series [10] has as its system HCT-116. The series is described as follows: Hypoxia radiosensitization activity in human HCT116 cells assessed as sensitizer enhancement ratio by measuring ratio of radiation dose for 1% survival in absence to presence of compound at 0.4 mM preincubated for 1 hr followed by irradiation measured after 10 days by methylene blue staining-based cell counting method. In kind it is functional.

Series [11] deals with HCT-116. The series is described as follows: Cytotoxicity against human HCT116 cells incubated for 4 hrs under anaerobic condition measured after 5 days by sulforhodamine B assay. In kind it is functional, cell-based. An outline of the steps: (§3)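 STR-authenticated, mycoplasma-free HCT116 cells in αMEM + 5% FCS were seeded at 700 cells/well and allowed 2 h to attach. Drug was added from DMSO stocks (<1% DMSO) in serial 3-fold dilutions for 4 h, oxic or anoxic (Pd-catalyst anaerobic chamber, medium pre-equilibrated ≥3 days). After washing, cells regrew for 5 days before SRB staining and IC50 determination.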
(The SRB assay estimates cell density from bound dye.)

Series [12] relates to HCT-116. As to the kind of experiment: Hypoxic cytotoxicity ratio of IC50 for human HCT116 cells under oxic condition to IC50 for human HCT116 cells under anoxic condition. The gist of the method: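 HCT116 cells, 700 per well and attached 2 h, got a 4 h exposure to 3-fold serial dilutions (<1% DMSO) under air or in a Pd-catalyst anaerobic chamber with pre-equilibrated medium. Cells were washed, regrown 5 days, and stained with sulforhodamine B to give IC50. HCR = oxic IC50 / anoxic IC50.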

The subject of series [13] is HCT-116. The series is described as follows: Cytotoxicity against human HCT116 cells incubated for 4 hrs under aerobic condition measured after 5 days by sulforhodamine B assay. In kind it is cell-based. The gist of the method: as §3
Series [14] relates to HCT-116. The series is described as follows: Hypoxia radiosensitization activity in human HCT116 cells assessed as survival ratio by measuring ratio of cell survival with radiation in absence to presence of compound at 0.4 mM preincubated for 1 hr followed by 6 to 29 Gy irradiation measured after 10 days by methylene blue staining-based cell counting method. In kind it is functional.

For series [15], the system named is HCT-116. As to the kind of experiment: Hypoxia radiosensitization activity in human HCT116 cells assessed as sensitizer enhancement ratio by measuring ratio of radiation dose for 1% survival in absence to presence of compound at 0.4 mM preincubated for 1 hr followed by irradiation measured after 10 days by methylene blue staining-based cell counting method relative to misonidazole. In kind it is functional.

The subject of series [16] is Mus musculus. The series is described as follows: Drug level in NIH-III mouse assessed as maximum achievable dose at 10 ml/kg, iv. In kind it is ADME. Particulars: in vivo. The gist of the method: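 Non-tumor-bearing female NIH-III mice (~20 g) received freshly prepared solutions i.v. at 10 mL/kg in 0.9% saline with 1% DMSO, or saline with 2 molar equivalents NaHCO3 for phosphate prodrugs. MAD was the maximum dose that dissolved in the injection volume.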

Series [17] relates to HCT-116. As to the kind of experiment: Hypoxia radiosensitization activity in human HCT116 cells assessed as sensitizer enhancement ratio by measuring ratio of radiation dose for 1% survival in absence to presence of compound at 0.03 mM preincubated for 1 hr followed by irradiation measured after 10 days by methylene blue staining-based cell counting method. In kind it is functional.

In series [18] the test system is HCT-116. The series is described as follows: Hypoxia radiosensitization activity in human HCT116 cells assessed as sensitizer enhancement ratio by measuring ratio of radiation dose for 1% survival in absence to presence of compound at 0.03 mM preincubated for 1 hr followed by irradiation measured after 10 days by methylene blue staining-based cell counting method relative to misonidazole. In kind it is functional.

Series [19] has as its system HCT-116. As to the kind of experiment: Hypoxia radiosensitization activity in human HCT116 cells assessed as survival ratio by measuring ratio of cell survival with radiation in absence to presence of compound at 0.03 mM preincubated for 1 hr followed by 6 to 29 Gy irradiation measured after 10 days by methylene blue staining-based cell counting method. In kind it is functional.

For series [20], the system named is HCT-116. As to the kind of experiment: Hypoxia radiosensitization activity in human HCT116 cells assessed as survival ratio by measuring ratio of cell survival with radiation in absence to presence of compound at 0.03 mM preincubated for 1 hr followed by 6 to 29 Gy irradiation measured after 10 days by methylene blue staining-based cell counting method relative to misonidazole. In kind it is functional.

Series [21] concerns HCT-116. As to the kind of experiment: Cytotoxicity against human HCT116 cells at anoxic IC50 incubated for 1 hr at 21 degC by sulforhodamine B assay. In kind it is cell-based. Particulars: hct-116, 1 h.

Values after ≈ are worked out from the molar mass of the structure shown.

Consider `O=[N+]([O-])c1nccn1CCS(=O)(=O)NCCN1CCOCC1`, for which the time to peak (Tmax) was 10 min in series [1] and 5 min in series [9]. Also, the Cmax in series [2] amounted to 410 µM; in [7], 1040 µM. In series [3], the Activity entry is given as “Non-Toxic”. For the same compound, the Ratio in [4] came out at 6; in series [6] it was 2; in series [10], 1.357; in series [14], 5. The compound further showed a solubility in [5] above 163000 µM. For the same compound, the “fold change (FC)” value in series [8] was 0.57; in [15] it was 0.92. The 50% inhibitory concentration (IC50) in series [11] is 400 µM; in series [13], 380 to 4800 µM. Also, the “Ratio IC50” value in series [12] is 10. Further, in [16], the Drug uptake came out at 1.12 mmol/kg.

For `O=[N+]([O-])c1nccn1CS(=O)(=O)N1CCOCC1`, the results for the Ratio in series [17], in series [4] and in series [19] were 1.11, 3.8 and 2, respectively. For the same compound, the concentration in solution in [5] (solubility) was 1080 µM (≈ 298 µg/mL). In addition, the “fold change (FC)” value in [18] stood at 0.87; in [20], 0.58. The figures for the IC50 in series [11] and in series [13] were 30 µM and 380 to 4800 µM, respectively. Besides, in series [12], the “Ratio IC50” value came out at 11. The Activity result in series [21] is given as “Non-Toxic”.

A word on the Tmax: it is the time from dosing to the highest level. A word on the Cmax: it is the maximum level reached in the sampled fluid or tissue. As a reminder, the solubility is the dissolved amount per volume that the medium holds. Read a high solubility as much dissolved substance. A word on the IC50: it is the concentration that inhibits the measured activity by half.
